Measurements taken from PubChem BioAssay.
Active and inactive are the calls of the source.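 The calls were made as follows, unless noted: active = current rise at least 3 SD above the untreated control mean in each of two repeat wells; inactive = the rest.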

Assays:
[1] = thallium flux activation in parental CHO cells, counter-screen for KCNQ1 potentiator project (AID 493006;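 active = duplicate-averaged activation above buffer control mean plus 5 SD of those controls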); conditions: parental CHO-K1 cells, FluxOR thallium flux, at 10 µM; active compounds read high
Procedure, shortened: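 Material: untransfected host CHO-K1 cells with FluxOR thallium dye. Timing: overnight 37 °C plating, 90 min RT dye, 20 min compound. Detection: kinetic FluxOR fluorescence, 10 s baseline, 110 s after stimulus. Read-out basis: max-minus-min fluorescence over baseline, percent of buffer-to-R-L3 span. Replicates: duplicate wells per compound, percent values averaged.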

[2] = molecular target: Potassium voltage-gated channel subfamily KQT member 1 (Homo sapiens) (UniProt P51787); experiment: KCNQ1 potassium channel potentiators, confirmation, FluxOR thallium flux, CHO cells, duplicates (AID 493007;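 active = potentiation averaged over duplicate wells exceeding buffer-only control mean by more than 3 SD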); conditions: KCNQ1 cell line, FluxOR thallium flux fluorescence, at 10 µM; active compounds read high, % of reference activator effect, buffer zero
Procedure, shortened: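 Test system – KCNQ1-expressing CHO cell line · Incubation – FluxOR dye loading 90 min, compound exposure 20 min, room temperature · Detection – FluxOR Tl+ flux fluorescence, 10 s baseline plus 110 s recording · Controls – buffer-only wells as 0% and R-L3 activator as 100%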

[3] = molecular target: Potassium voltage-gated channel subfamily KQT member 2 (Rattus norvegicus) (UniProt O88943); experiment: rat KCNQ2 channel potentiation, selectivity assay for KCNQ1 potentiator project, KCNQ2-CHO-K1 cells (AID 493009;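 active = mean duplicate potentiation above the buffer control mean plus 5 SD of buffer wells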;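 also: assay conditions were tuned for KCNQ1 rather than KCNQ2 modulators; signal is max minus min fluorescence divided by baseline after thallium stimulus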); conditions: FluxOR thallium flux fluorescence, at 10 µM; active compounds read high, scaled: buffer 0, activator control 100
[4] = molecular target: Potassium voltage-gated channel subfamily KQT member 1 (Homo sapiens) (UniProt P51787); experiment: KCNQ1 channel current potentiators, confirmation, orthogonal assay for KCNQ1 potentiator project, IonWorks patch clamp, KCNQ1-CHO cells (AID 493184); conditions: automated patch clamp current, at 10 µM; active compounds read high
Procedure, shortened: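 Read-out: Percent current increase versus pre-compound level | Assay system: CHO cells carrying KCNQ1 | Measured by: Automated perforated-patch electrophysiology | Medium: External bath solution at pH 7.4 | Dosing: One dose, 10 µM final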

[5] = molecular target: Potassium voltage-gated channel subfamily E member 1 (Homo sapiens) + Potassium voltage-gated channel subfamily KQT member 1 (Homo sapiens) (UniProt P15382+P51787); experiment: KCNQ1/KCNE1 complex potentiators, confirmation, selectivity assay for KCNQ1 potentiator project, thallium flux, CHO-K1 KCNQ1/E1 cells (AID 493186;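 active = mean duplicate activation above the buffer control mean plus 5 SD of those controls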); conditions: FluxOR thallium flux, at 10 µM; active compounds read high
Procedure, shortened: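 Test system: CHO-K1 cells with KCNQ1/E1; dosing: one test concentration; signal: FluxOR Tl+ flux fluorescence, kinetic read; incubation: 90-min dye loading then 20-min compound exposure, both at room temperature; read-out basis: percent of R-L3 effect over buffer; replication: duplicate wells per compound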

Measured: potentiation

Sequence of Potassium voltage-gated channel subfamily KQT member 2 (Rattus norvegicus) (O88943 whole entry, looked up): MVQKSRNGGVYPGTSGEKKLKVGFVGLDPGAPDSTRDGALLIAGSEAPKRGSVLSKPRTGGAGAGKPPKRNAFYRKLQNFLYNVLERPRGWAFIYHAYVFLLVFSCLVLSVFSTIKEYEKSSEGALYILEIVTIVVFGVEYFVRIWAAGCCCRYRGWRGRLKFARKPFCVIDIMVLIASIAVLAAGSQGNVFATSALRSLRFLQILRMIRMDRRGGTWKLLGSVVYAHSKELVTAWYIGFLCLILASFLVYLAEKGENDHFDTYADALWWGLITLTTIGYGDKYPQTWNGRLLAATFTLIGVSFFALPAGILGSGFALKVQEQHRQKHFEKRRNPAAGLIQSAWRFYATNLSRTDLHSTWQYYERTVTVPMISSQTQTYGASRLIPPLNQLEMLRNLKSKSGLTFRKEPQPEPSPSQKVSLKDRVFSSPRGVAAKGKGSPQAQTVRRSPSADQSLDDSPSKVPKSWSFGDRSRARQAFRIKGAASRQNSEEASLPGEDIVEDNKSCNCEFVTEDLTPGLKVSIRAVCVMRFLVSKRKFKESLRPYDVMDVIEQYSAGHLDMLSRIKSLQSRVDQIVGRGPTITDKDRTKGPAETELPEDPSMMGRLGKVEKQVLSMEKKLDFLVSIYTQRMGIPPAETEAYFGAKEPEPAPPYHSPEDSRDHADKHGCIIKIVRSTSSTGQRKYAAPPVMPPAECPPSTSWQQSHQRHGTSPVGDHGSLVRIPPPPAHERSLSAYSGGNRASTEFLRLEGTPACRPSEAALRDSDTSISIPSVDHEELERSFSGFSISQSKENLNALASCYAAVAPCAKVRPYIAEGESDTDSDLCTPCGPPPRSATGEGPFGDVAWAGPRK
Sequence of Potassium voltage-gated channel subfamily KQT member 1 (Homo sapiens) (P51787 whole entry, looked up): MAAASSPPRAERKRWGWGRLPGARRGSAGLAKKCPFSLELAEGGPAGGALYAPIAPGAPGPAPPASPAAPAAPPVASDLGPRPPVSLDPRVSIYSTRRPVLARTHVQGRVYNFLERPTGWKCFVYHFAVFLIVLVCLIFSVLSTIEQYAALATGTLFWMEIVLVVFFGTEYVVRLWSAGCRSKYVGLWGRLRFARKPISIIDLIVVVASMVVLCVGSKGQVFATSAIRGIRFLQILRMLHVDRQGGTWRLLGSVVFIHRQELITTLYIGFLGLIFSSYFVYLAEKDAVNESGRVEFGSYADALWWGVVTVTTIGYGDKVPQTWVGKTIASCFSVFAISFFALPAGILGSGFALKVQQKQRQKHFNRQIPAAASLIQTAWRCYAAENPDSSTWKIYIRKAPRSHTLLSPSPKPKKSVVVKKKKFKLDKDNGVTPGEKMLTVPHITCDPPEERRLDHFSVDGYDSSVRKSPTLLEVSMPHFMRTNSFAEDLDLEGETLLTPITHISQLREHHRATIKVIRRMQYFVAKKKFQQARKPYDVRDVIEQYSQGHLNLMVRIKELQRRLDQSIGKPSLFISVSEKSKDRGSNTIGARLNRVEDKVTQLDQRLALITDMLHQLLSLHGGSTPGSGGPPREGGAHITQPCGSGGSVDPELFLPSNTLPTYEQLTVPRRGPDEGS
Sequence of Potassium voltage-gated channel subfamily E member 1 (Homo sapiens) + Potassium voltage-gated channel subfamily KQT member 1 (Homo sapiens) (P51787 whole entry, looked up): as the sequence (P51787 whole entry, looked up) above

CC(=O)C[C@H]1c2cc(C(F)(F)F)ccc2S(=O)(=O)N1Cc1ccccc1
active: [2] 65.5%
inactive: all other assays above

O=C(CN(CC1CCCO1)C(=O)CNS(=O)(=O)c1ccc(Cl)cc1)NC1CCCC1 (stereo not given)
inactive: all assays above

Nc1nnc(SCC(=O)N2CCN(c3ccccc3)CC2)n1-c1ccccc1
inactive: all assays above

S=c1[nH]cnc2scc(-c3ccc(Br)cc3)c12
active: [2] 32.5% | [3] 147%
inactive: all other assays above

COc1ccc(-c2nonc2NC(=O)c2oc3ccccc3c2C)cc1OC
inactive: all assays above

CCC(C)NCC(=O)Nc1sc2c(c1C(N)=O)CCC2 (stereo not given)
inactive: all assays above

O=C(Nc1ccc(N2CCCC(O)C2)cc1)c1snc2c(=O)[nH]cnc12 (stereo not given)
inactive: all assays above

O=C(CC1(O)C(=O)N(Cc2ccccc2)c2ccccc21)c1ccncc1 (stereo not given)
active: [2] 27.5% | [3] 146%
inactive: all other assays above

Cc1[nH][nH]c(=O)c1C(c1ccc(-c2ccc(Cl)c(Cl)c2)o1)c1c(C)[nH][nH]c1=O
active: [2] 30%
inactive: all other assays above

NNc1nc2c(F)cc(F)cc2s1
inactive: all assays above

COc1cc(O)c2c(=O)c(-c3ccc(O[C@@H]4O[C@H](CO)[C@@H](O)[C@H](O)[C@H]4O)cc3)coc2c1
inactive: all assays above

O=C(NC(=S)Nc1nc2c(s1)CCCC2)c1ccccc1
active: [2] 26%
inactive: all other assays above

CC(c1nccs1)N(C)C(=O)CCc1nnc(Cc2c[nH]c3ccccc23)o1 (stereo not given)
inactive: all assays above

O=C(Nc1ccc(Cl)cc1C(F)(F)F)C(Sc1cccc[n+]1[O-])c1ccccc1 (stereo not given)
inactive: all assays above

O=C(CC(c1ccccc1)c1ccccc1)Nc1ncn[nH]1
inactive: all assays above

CCCn1c(N)c(C(=O)CSc2nc3ccccc3c(=O)n2Cc2ccccc2)c(=O)[nH]c1=O
inactive: all assays above

Cc1ccc(-n2c(C)cc(/C=N/NC(=O)c3ccncc3)c2C)c(C)c1
inactive: all assays above

CCc1ccc(-c2ccc3nnc(SC)n3n2)cc1
inactive: all assays above

O=C(NC(=S)N1CCCCCC1)c1ccccc1Cl
active: [2] 25% | [3] 146%
inactive: all other assays above

C/C(=N\Nc1nc(C)c(C)s1)c1ccc([N+](=O)[O-])cc1
active: [2] 43% | [3] 150%
inactive: all other assays above

Cc1ccc(CCNC(=O)C2CC(c3cccc(F)c3)=NO2)cc1 (stereo not given)
inactive: all assays above

Cn1cccc1/C=N/n1c(-c2ccc(Cl)cc2Cl)n[nH]c1=S
inactive: all assays above

O=S(=O)(Nc1cccnc1)c1ccc(Cl)cc1
inactive: all assays above

CCCOc1ccc(C(=O)NNC(=S)NC(=O)c2cc(-c3ccc(Cl)cc3)nc3ccccc23)cc1
inactive: all assays above

CCOC(=O)CNC(=O)N1CCc2ccc(NC(=O)c3ccccc3Cl)cc2C1
inactive: all assays above

O=C(NC(=S)Nc1ccccc1)c1cncc(C#Cc2ccccc2)c1
active: [2] 37%
inactive: all other assays above

S=C(NCCc1ccccc1)N1CCn2cccc2C1c1cccnc1 (stereo not given)
active: [2] 18.5%
inactive: all other assays above

Cc1cccc2sc(N(CCCN(C)C)C(=O)c3ccc4ncsc4c3)nc12
inactive: all assays above

Cc1cc(C(=O)CCl)c(C)n1-c1cccc([N+](=O)[O-])c1
inactive: all assays above

Cc1ccc(-c2ccc(/C=C3\C(=O)ON=C3c3ccccc3)o2)c([N+](=O)[O-])c1
active: [2] 29%
inactive: all other assays above

CCCCn1c(=O)[nH]c(=O)c2c1nc(Cn1ncc(Cl)c(Cl)c1=O)n2CCC
inactive: all assays above

CCN(CC)CCCNC(=O)c1c(O)c2cc(F)cc3c2n(c1=O)C(C)CC3 (stereo not given)
inactive: all assays above

COc1ccc(OC)c(NC(=S)NC(=O)c2ccc(Br)o2)c1
inactive: all assays above

COc1cccc(C2C3=C(N=c4s/c(=C\c5ccc(OCC(=O)O)cc5)c(=O)n42)c2ccccc2CC3)c1 (stereo not given)
active: [2] 53%
inactive: all other assays above

CCOC(=O)C(Sc1nnc(-c2ccncc2)o1)C(C)=O (stereo not given)
inactive: all assays above

CCn1c(O)c(N=NC(=S)NCC2CCCO2)c2ccccc21 (stereo not given)
inactive: all assays above

Cc1cccc(C(=O)O/N=C(\N)c2cccc([N+](=O)[O-])c2)c1
inactive: all assays above

Cc1onc(-c2ccccc2)c1C(=O)NC(=S)NNC(=O)c1ccccc1O
active: [2] 17.5%
inactive: all other assays above

Cc1nc(NC(=S)NC(=O)c2ccccc2)sc1C
inactive: all assays above

CCOC(=O)c1cc(C)sc1NC(=O)CN1CCN(C(=O)c2ccco2)CC1
active: [2] 17.5%
inactive: all other assays above

COCCn1c(C)cc(C(=O)COC(=O)c2ccc([N+](=O)[O-])o2)c1C
active: [2] 22.5%
inactive: all other assays above

CC1(C)CC(N=c2cc(-c3ccccc3)oc3ccc(Cl)cc23)CC(C)(C)N1
inactive: all assays above

O=C(NCc1ccccc1)C(=O)Nc1nc(C23CC4CC(CC(C4)C2)C3)cs1
inactive: all assays above

Cc1ccc(C)c(/C=N/n2cc(-c3ccccc3)[nH]c2=S)c1
active: [2] 24.5%
inactive: all other assays above

CC(C)(C)c1ccc(-n2nc(C#N)c(Cl)cc2=O)cc1
inactive: all assays above

O=C(NCC(c1cccs1)N1CCOCC1)C1CCN(S(=O)(=O)c2cccc(C(F)(F)F)c2)CC1 (stereo not given)
inactive: all assays above

CC(=O)Nc1ccc(NC(=O)CSC2=NS(=O)(=O)c3cc(Cl)ccc3N2)cc1
inactive: all assays above

S=c1[nH]nc(C2CCCCC2)n1/N=C/c1cccc(Cl)c1Cl
active: [2] 41%
inactive: all other assays above

Cc1ccc(OCCn2c(=S)[nH]c3ccccc32)c(C(C)C)c1
active: [2] 119%
inactive: all other assays above

CCN(CC)CCNc1ncnc2c1sc1nc(N3CCCC3)c3c(c12)CC(C)(C)OC3
inactive: all assays above

CN(C(=O)c1ccc2c(c1)OCO2)C1CCCCC1
inactive: all assays above

COc1ccc(C2CC(c3c(-c4ccccc4)c4cc(Cl)ccc4[nH]c3=O)=NN2S(C)(=O)=O)cc1OC (stereo not given)
inactive: all assays above

CN(C)CCCN(C(=O)CCOc1ccccc1)c1nc2c(F)cccc2s1
inactive: all assays above

CCC1=NN2C(=N)/C(=C/c3ccc(OS(=O)(=O)c4ccccc4)c(OC)c3)C(=O)N=C2S1
inactive: all assays above

COc1ccccc1C(=O)NNC(=O)c1nn(Cc2ccccc2)c(=O)c2ccccc12
inactive: all assays above

CSCC(C)N1CCC(n2nccc2NC(=O)CCOc2ccccc2)CC1 (stereo not given)
inactive: all assays above

CN(C)c1cccc(C(=O)N2CCCC(C(=O)c3cc(F)ccc3F)C2)c1 (stereo not given)
inactive: all assays above

S=c1[nH]nc(-c2ccco2)n1/N=C/C(Cl)=C/c1ccccc1
active: [2] 26%
inactive: all other assays above

O=C(NNc1cc(N2CCOCC2)nc(N2CCOCC2)n1)C12CC3CC(CC(C3)C1)C2
active: [2] 51%
inactive: all other assays above

COC(=O)C1=C(C)Nc2nc(-c3ccccc3)nn2C1c1ccc(C)o1 (stereo not given)
active: [2] 30%
inactive: all other assays above
